Consider two compounds from ChEMBL document CHEMBL4033788, “Novel Ligustrazine-Based Analogs of Piperlongumine Potently Suppress Proliferation and Metastasis of Colorectal Cancer Cells in Vitro and in Vivo” (J Med Chem, 2018).

Data set [1] is described as follows: Aqueous solubility of compound by HPLC analysis. The format is physicochemical. The following applies: water. In a few lines:
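Compound shaken in pure water or 50 mM phosphate buffer pH 7.4 at 20 °C, then centrifuged. Supernatant assayed by C18 HPLC (acetonitrile–water 60/40, 1.0 mL/min, 254 nm). Triplicate.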

The nature of data set [2]: Acute toxicity in ICR mouse assessed as survival rate at 150 mg/kg, ip administered for 14 days relative to control. The class given is organism-based. The conditions noted are these: in vivo.
Data set [3] relates to Mus musculus. The data set is described as follows: Nephrotoxicity in BALB/c nude mouse xenografted with human HCT116 cells at 2.5 to 5 mg/kg, ip administered for 21 consecutive days. The conditions noted are these: in vivo. The format is toxicity, organism-based. In a few lines:
(§1)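 Male BALB/c nude mice (3−5 weeks) inoculated sc with 1 × 10^7 HCT-116 cells; at tumour volume about 75 mm3 randomized (n = 8 per group) and dosed ip daily at 2.5 or 5 mg/kg for 21 consecutive days. Body weights monitored; liver, kidney, lung and heart inspected for size and morphology at sacrifice.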
For orientation: Xenograft models place foreign cells or tissue in a host animal.

The nature of data set [4]: Thiol reactivity in DMSO assessed as addition reaction at C8 position at 5 mg up to 8 hrs in presence of 3.0 equiv methyl thioglycolate by 1H NMR analysis.
Data set [5] concerns the target RAC-alpha serine/threonine-protein kinase (Homo sapiens) (UniProt P31749). The data set is described as follows: Inhibition of TGF-beta1-induced AKT phosphorylation in human HCT116 cells after 48 hrs by Western blot analysis. The class given is cell-based. In a few lines:
(§2)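 HCT-116 cells treated with or without TGF-β1 (10 ng/mL) for 48 h, with or without test agent. Lysates (20 μg/lane) run on 7.5% SDS-PAGE and transferred to PVDF. Probed for p-Akt (Ser473), Akt, p-GSK-3β (S9), GSK-3β, E-cadherin, MMP-9 and β-actin, detected by ECL. Densitometry relative to β-actin or total protein. Three independent experiments.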
(In general: In western blotting, separated proteins are transferred to a membrane and probed.)

Data set [6] can be described thus: Acute toxicity in ICR mouse assessed as survival rate at 100 mg/kg, ip administered for 14 days relative to control. The class given is organism-based. The following applies: in vivo.
Data set [7] is described as follows: Induction of ROS accumulation in human CCD-841 cells at 1 to 10 uM up to 3 hrs by DCFH-DA staining-based fluorescence spectrometric analysis. The format is cell-based. The following applies: ccd-841, 3 h. In a few lines:
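HCT-116 and CCD-841 cells treated in triplicate at 1, 5 and 10 μM for 1, 2 and 3 h. Intracellular ROS stained with DCFH-DA and fluorescence read on a microplate reader. Values expressed relative to DMSO control, from three separate experiments.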

The subject of data set [8] is HCT-116. The data set is described as follows: Antitumor activity against human HCT116 cells xenografted in BALB/c nude mouse assessed as reduction in tumor size at 2.5 to 5 mg/kg, ip administered daily for 21 consecutive days. The format is functional, organism-based. Put shortly:
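Male BALB/c nude mice, 3–5 weeks old, inoculated subcutaneously with 1 × 10^7 HCT-116 cells. At about 75 mm³ tumor volume, randomized (n = 8/group) and dosed intraperitoneally daily. Volume by caliper as d² × D/2. At the end, tumors excised and weighed; inhibition = (Wcontrol − Wtreated)/Wcontrol × 100%.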

The test system of data set [9] is Mus musculus. The data set is described as follows: Toxicity in BALB/c nude mouse assessed as reduction in body weight at 2.5 to 5 mg/kg, ip administered for 21 consecutive days. The class given is organism-based. The following applies: in vivo. In a few lines:
as §1

In data set [10] the test system is HCT-116. The data set is described as follows: Inhibition of TGF-beta1-induced increase in expression levels of twist protein in human HCT116 cells after 48 hrs by Western blot analysis. The format is functional, cell-based. In a few lines:
(§3)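 HCT-116 cells (1 × 10^6/well, plated overnight) were exposed to TGF-β1 (10 ng/mL) for 48 h, with or without test compound; vehicle was 0.1% DMSO. Lysates (20 μg/lane) were run on 7.5% SDS-PAGE and blotted to PVDF, with primary antibody overnight at 4 °C and HRP/ECL detection. Band densities were normalised to β-actin across three independent experiments.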

In data set [11] the test system is HCT-116. The data set is described as follows: Inhibition of TGF-beta1-induced increase in expression levels of snail protein in human HCT116 cells after 48 hrs by Western blot analysis. The format is functional, cell-based. Put shortly: as §3
The test system of data set [12] is HCT-116. The data set is described as follows: Antimigratory activity in human HCT116 cells assessed as inhibition of TGF-beta1-induced cell migration at 50 nM after 48 hrs by trans-well assay. The class given is functional, cell-based. Put shortly:
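HCT-116 cells (1 × 10^5/well) placed in upper chambers of 8 μm pore transwells. Lower chambers held, in triplicate, medium alone or TGF-β1 (10 ng/mL) with or without test agents (2, 10, 50 nM) for 48 h. Non-migrated cells removed, migrated cells stained with crystal violet, 10 fields per well counted blinded. Three independent experiments.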

The subject of data set [13] is HCT-116. The data set is described as follows: Inhibition of TGF-beta1-induced increase in expression levels of snail protein in human HCT116 cells at 50 nM after 48 hrs by Western blot analysis. The format is functional, cell-based. In a few lines:
as §3

The subject of data set [14] is HCT-116. The data set is described as follows: Inhibition of TGF-beta1-induced increase in expression levels of vimentin protein in human HCT116 cells at 50 nM after 48 hrs by Western blot analysis. The format is functional, cell-based. In a few lines:
as §3

Data set [15] has as its target Glycogen synthase kinase-3 beta (Homo sapiens) (UniProt P49841). The data set is described as follows: Inhibition of TGF-beta1-induced GSK-3beta phosphorylation in human HCT116 cells at 50 nM after 48 hrs by Western blot analysis. The class given is cell-based. In a few lines: as §2
Data set [16] concerns the target T1, Catenin beta-1 (Homo sapiens) (UniProt P35222).
T1 sequence (whole entry): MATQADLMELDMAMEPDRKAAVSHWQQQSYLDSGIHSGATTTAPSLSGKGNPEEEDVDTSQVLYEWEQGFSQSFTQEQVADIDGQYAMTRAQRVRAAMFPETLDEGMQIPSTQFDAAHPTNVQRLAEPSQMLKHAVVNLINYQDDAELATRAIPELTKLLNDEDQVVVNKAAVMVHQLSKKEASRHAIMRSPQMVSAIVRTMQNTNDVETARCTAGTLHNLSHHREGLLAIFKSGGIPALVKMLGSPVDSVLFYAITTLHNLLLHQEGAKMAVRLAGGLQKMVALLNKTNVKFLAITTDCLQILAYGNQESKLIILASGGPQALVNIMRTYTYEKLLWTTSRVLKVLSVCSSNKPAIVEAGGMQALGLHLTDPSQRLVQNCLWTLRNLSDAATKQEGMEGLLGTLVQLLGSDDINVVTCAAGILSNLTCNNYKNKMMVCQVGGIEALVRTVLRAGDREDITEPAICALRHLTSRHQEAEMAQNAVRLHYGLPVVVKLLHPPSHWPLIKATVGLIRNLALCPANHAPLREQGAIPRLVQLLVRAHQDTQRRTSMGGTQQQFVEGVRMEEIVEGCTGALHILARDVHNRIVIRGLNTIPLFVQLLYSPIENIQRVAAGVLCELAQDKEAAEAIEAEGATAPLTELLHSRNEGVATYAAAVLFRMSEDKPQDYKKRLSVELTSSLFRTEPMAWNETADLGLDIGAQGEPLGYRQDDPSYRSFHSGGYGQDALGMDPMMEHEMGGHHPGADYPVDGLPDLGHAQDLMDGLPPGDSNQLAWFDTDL
The data set is described as follows: Inhibition of TGF-beta1-regulated increase in nuclear beta-catenin in human HCT116 cells at 50 nM after 48 hrs by Western blot analysis. The class given is cell-based. Put shortly: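 Cytoplasmic and nuclear β-catenin were measured by Western blot in HCT-116 cells given TGF-β1 (10 ng/mL) for 48 h, with or without compound, against 0.1% DMSO vehicle. Lysates (20 μg/lane) were run on 7.5% gels and transferred to PVDF, with Lamin A among the antibodies used. Blots were read by ECL and densitometry, n = 3 independent experiments.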

Structures are written as SMILES. Converted amounts (≈) assume the structure as drawn. The source made the active and inactive calls. No cut-off for these calls is given here.

Chain of RAC-alpha serine/threonine-protein kinase (Homo sapiens) (P31749 whole entry): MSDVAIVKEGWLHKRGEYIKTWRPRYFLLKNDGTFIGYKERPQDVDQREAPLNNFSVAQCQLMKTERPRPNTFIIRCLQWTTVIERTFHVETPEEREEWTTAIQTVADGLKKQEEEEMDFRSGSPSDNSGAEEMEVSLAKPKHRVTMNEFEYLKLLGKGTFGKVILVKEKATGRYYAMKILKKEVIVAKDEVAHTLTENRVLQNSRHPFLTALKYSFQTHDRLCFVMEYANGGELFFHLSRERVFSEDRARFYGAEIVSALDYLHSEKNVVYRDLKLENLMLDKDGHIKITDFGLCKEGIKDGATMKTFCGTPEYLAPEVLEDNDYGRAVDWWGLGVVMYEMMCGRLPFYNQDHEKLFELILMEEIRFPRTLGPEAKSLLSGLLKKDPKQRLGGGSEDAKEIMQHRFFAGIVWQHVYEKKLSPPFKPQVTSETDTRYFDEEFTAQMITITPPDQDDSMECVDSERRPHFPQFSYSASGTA
Chain of Glycogen synthase kinase-3 beta (Homo sapiens) (P49841 whole entry, looked up): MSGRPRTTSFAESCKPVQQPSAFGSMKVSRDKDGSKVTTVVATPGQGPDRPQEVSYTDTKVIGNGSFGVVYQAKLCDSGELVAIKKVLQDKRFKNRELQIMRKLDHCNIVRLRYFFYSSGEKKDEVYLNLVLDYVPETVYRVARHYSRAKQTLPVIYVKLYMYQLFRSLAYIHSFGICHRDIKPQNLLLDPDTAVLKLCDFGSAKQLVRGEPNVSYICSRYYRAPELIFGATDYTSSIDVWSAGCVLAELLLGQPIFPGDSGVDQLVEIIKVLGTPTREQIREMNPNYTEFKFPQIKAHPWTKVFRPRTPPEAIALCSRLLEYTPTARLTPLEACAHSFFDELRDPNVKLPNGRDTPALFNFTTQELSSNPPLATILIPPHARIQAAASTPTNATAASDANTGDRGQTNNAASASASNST

By solubility is commonly meant how much of the substance goes into solution per volume. Higher therefore signals a readily soluble substance. `Cc1nc(C)c(/C=C/C(=O)N2CCC=C(Cl)C2=O)nc1C` showed a solubility in [1] of 22.8 µg/mL (≈ 74.7 µM). For the same compound, the survival at 336 h in data set [2] came out at 40%; in [6], 80%. The Activity entry (in the data set on Mus musculus [3]; in data set [7]; with Mus musculus [9]) was “Non-Toxic” in each case. Besides, the Drug metabolism entry in data set [4] is “Metabolite not detected”. Moreover, the inhibition result (in data set [5]; with HCT-116 [10]; with HCT-116 [11]) was “Dose-dependent effect” in each case. Besides, the outcome in the data set with HCT-116 [8] was Active.

Turning to `COc1cc(/C=C/C(=O)N2CCC=CC2=O)cc(OC)c1OC` [PIPLARTINE], the result in the data set with HCT-116 [12] was Active. The inhibition result (in the data set on HCT-116 [13]; in the data set on HCT-116 [14]; in [15]; in data set [16]) was “Active” each time.
